Assay outcomes (PubChem)
HCV core dimer: inhibitors of HCV core protein dimerization, primary screen, biochemical, TR-FRET, high-throughput; TR-FRET GST/Flag-core106 dimerization, 1536-well; inhibition, % at 5 µM; 300,000 compounds, 0.33% hits;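 active means inhibition above the mean of all tested compounds plus 3 SD, set per screening campaign, cut at about 45% in these data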
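Assay system – GST-tagged and Flag-tagged HCV core protein residues 1-106 · Quantity – core106 proteins, GST 13.5 nM and Flag 17 nM · Benchmarks – unlabelled core106 and no-GST-core106 wells · Read-out basis – percent inhibition of core106 dimerization signal · Detection – time-resolved FRET, ex 340 nm, em 617 and 671 nm · Schedule – 4 h at 22.5 °C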
TAAR1 antag: human TAAR1 antagonists, primary screen, Fluo-8 calcium fluorescence, CHO RD-HGA16 cells. inhibition, % at 3 µM. antagonist. 360,000 compounds, 1.5% hits. Trace amine-associated receptor 1 (Homo sapiens), Q96RJ0;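 active means inhibition above a per-plate cutoff, the mean inhibition of test compounds on that plate plus 3 SD, cut at about 49% in these data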
Target sequence (Q96RJ0 whole entry, looked up): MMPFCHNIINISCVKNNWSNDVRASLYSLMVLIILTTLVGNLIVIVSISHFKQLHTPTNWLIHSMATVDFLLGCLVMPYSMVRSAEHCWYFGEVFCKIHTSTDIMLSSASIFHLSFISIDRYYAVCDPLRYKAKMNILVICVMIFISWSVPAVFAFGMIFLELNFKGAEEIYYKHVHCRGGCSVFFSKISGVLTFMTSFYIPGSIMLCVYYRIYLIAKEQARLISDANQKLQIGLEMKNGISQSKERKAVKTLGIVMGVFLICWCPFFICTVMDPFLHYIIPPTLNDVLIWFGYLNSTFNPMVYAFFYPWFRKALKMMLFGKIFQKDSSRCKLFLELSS
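System: RD-HGA16 CHO cells with stable hTAAR1 and Gα16 | Probe or stimulus: EC80 β-phenethylamine stimulus | Dosing: 3 µM, single point | Times: Dye loading 75 min at 37 °C, then 30 min room temperature | Measured by: Fluo-8 calcium-sensitive fluorescence | Read-out basis: % inhibition of agonist calcium response | Replicates: n of 1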
HCV NS3 hel inh: inhibitors of HCV NS3 helicase, primary screen, biochemical, Cy5 molecular beacon fluorescence; Hepatitis C virus NS3 helicase; NS3 helicase DNA unwinding; inhibition, % at 10.9 µM; 290,000 compounds, 0.56% hits; AID 1800, 2009;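 active means inhibition above the mean of all tested compounds plus 3 SD, set per campaign, cut at about 35% in these data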
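Assay system: hepatitis C virus NS3 helicase domain fragment enzyme. Also added: annealed dual-labelled DNA beacon duplex, ATP-started. Timing: 1 h reaction at 25 °C, ATP-initiated. Technique: Cy5 fluorescence at 0 and 60 min, beacon hairpin quenching. Evaluation: % inhibition of unwinding. Replication: one well per compound.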
TAAR1 ag: human TAAR1 agonists, primary screen, Fluo-8 calcium fluorescence, CHO RD-HGA16 cells | vehicle wells 0%, saturating PEA agonist 100% | 360,000 compounds, 0.99% hits | activation, % at 3 µM | Trace amine-associated receptor 1 (Homo sapiens), Q96RJ0 | AID 624467, 2012;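 active means activation above the mean activation of all test compounds in the run plus 3 SD, cut at about 38% in these data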
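System: CHO RD-HGA16 cells carrying human TAAR1 plus Gα16; Incubation: 17-24 h seeding, 75 min 37 °C dye, 30 min RT; Measured by: Fluo-8 fluorescence, 5 s baseline then 140 s kinetic read; Control set: DMSO and PEA EC100; Replication: single well for each compound.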
rCAG binder: binders of r(CAG) RNA repeats, primary screen, biochemical, fluorescence. AID 651821, 2012. 370,000 compounds, 1.3% hits. inhibition, % at 3 µM. r(CAG) RNA repeat, TO-PRO-1 dye displacement fluorescence;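 active means inhibition above the plate cutoff, the mean of all test compounds on that plate plus 3 SD, cut at about 35% in these data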;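 further: higher means more dye released from RNA so lower well fluorescence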
TAAR1 ag conf: human TAAR1 agonists, retest of hits, confirmation, Fluo-8 calcium fluorescence, CHO RD-HGA16 cells. activation, % at 3 µM. scaled: DMSO 0%, maximal phenethylamine 100%. shares compounds with TAAR1 ag. 2,400 compounds, 82% hits;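 active means activation above a cutoff set at the run's mean compound activation plus 3 SD, cut at about 39% in these data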
Ga16 ag counter: nonselective calcium mobilization agonists, CHO-Ga16 cells, counter-screen for hTAAR1 agonist project, cell-based, fluorescence, CHO-Ga16 parental line | shares compounds with TAAR1 ag | 2,400 compounds, 50% hits | Fluo-8 calcium fluorescence; normalized to maximal ATP response, DMSO zero | AID 651787, 2012 | activation, % at 3 µM;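 active means activation above the run cutoff, the mean activation over all tested wells plus 3 SD, cut at about 12% in these data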
TAAR1 desens: TAAR1 desensitization by agonist hits, confirmation, counter-screen for TAAR1 agonist project, cell-based, fluorescence, tachyphylaxis; 2,400 compounds, 46% hits; inhibition, % at 3 µM; shares compounds with TAAR1 ag; CHO RD-HGA16 hTAAR1, Fluo-8 calcium, beta-PEA response inhibition;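 active means inhibition above the run cutoff, the mean inhibition of all test compounds plus 3 SD, cut at about 49% in these data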;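 further: beta-PEA stimulus applied at its EC80; loss of beta-PEA calcium signal after compound pretreatment read as receptor desensitization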
Ga16 nonsel ant: inhibition of ATP-evoked calcium response in CHO-Ga16 cells, counter-screen for TAAR1 agonist project, cell-based, fluorescence | shares compounds with TAAR1 ag | CHO-Ga16 ATP-induced calcium, Fluo-8 fluorescence | inhibition, % at 3 µM | 2,400 compounds, 39% hits;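 active means inhibition above the plate's mean compound inhibition plus 3 SD, computed per plate, cut at about 22% in these data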
Each line names hits and unclear results; the compound was inactive in the other large screens (follow-up assays come after a bar, where shown). Only some compounds are listed: those with a hit (about 3.7% of all), similar ones and a draw of the others.

O=C(CCCn1c(=S)[nH]c2cc3c(cc2c1=O)OCO3)NCCc1ccccc1Cl	TAAR1 ag 52 | TAAR1 ag conf inactive | Ga16 ag counter inactive | TAAR1 desens inactive | Ga16 nonsel ant inactive
OC(c1ccccc1)(c1ccccc1)C1CCN(CCCOc2ccc(-c3ccncc3)cc2)CC1	TAAR1 antag 53, TAAR1 ag 42 (no result: HCV core dimer, HCV NS3 hel inh) | TAAR1 ag conf 46 | Ga16 ag counter 27 | TAAR1 desens 54 | Ga16 nonsel ant 36
OC(c1ccccc1)(c1ccccc1)C1CCN(CCCOc2ccc(-c3cccnc3)cc2)CC1	TAAR1 ag 53 (no result: HCV core dimer, HCV NS3 hel inh) | TAAR1 ag conf inactive | Ga16 ag counter 21 | TAAR1 desens inactive | Ga16 nonsel ant 29
O=C(CCCCCn1c(=S)[nH]c2ccc(N3CCOCC3)cc2c1=O)NCCc1ccccc1	TAAR1 ag 55 | TAAR1 ag conf 70 | Ga16 ag counter inactive | TAAR1 desens inactive | Ga16 nonsel ant inactive
CC1CCN(CCCOc2ccc(OCc3ccccc3)cc2)CC1	TAAR1 ag 59 | TAAR1 ag conf 41 | Ga16 ag counter 24 | TAAR1 desens inactive | Ga16 nonsel ant 23
CC1CCN(C2=NC(=O)N(c3ccc(Br)cc3)C(=O)C2)CC1	none (no result: HCV core dimer, TAAR1 antag, HCV NS3 hel inh, TAAR1 ag)
Nc1cnnc(N/N=C\c2ccccc2)c1Cl	TAAR1 ag 46 (no result: HCV NS3 hel inh) | TAAR1 ag conf 69 | Ga16 ag counter inactive | TAAR1 desens inactive | Ga16 nonsel ant inactive
O=C(NCCc1ccccc1)c1ccc(CS(=O)(=O)Cc2ccccc2F)o1	TAAR1 ag 55 | TAAR1 ag conf 83 | Ga16 ag counter inactive | TAAR1 desens 66 | Ga16 nonsel ant inactive
O=C(COC(=O)c1cc(-c2ccccc2)nc2ccccc12)Nc1ccc2c(c1)OCO2	none
CN(CCNC(=O)c1ccc(CS(=O)(=O)c2c(Cl)cccc2Cl)o1)CCc1ccccc1	TAAR1 ag 44 | TAAR1 ag conf 55 | Ga16 ag counter inactive | TAAR1 desens inactive | Ga16 nonsel ant inactive
COc1cccc(OCC(=O)Nc2ccncc2)c1	none
O=C(CSc1nnc(-c2ccccc2)n1Cc1ccco1)Nc1ccc(Oc2ccccc2)cc1	none (no result: HCV core dimer, TAAR1 antag, HCV NS3 hel inh, TAAR1 ag)
CC(C)(C)c1ccc(OCc2ccc(C(=O)NN)o2)cc1	none
O=C(O)c1ccc(NC(=S)NC(=O)c2ccc3ccccc3c2)cc1	TAAR1 ag 47 | TAAR1 ag conf 40 | Ga16 ag counter 32 | TAAR1 desens inactive | Ga16 nonsel ant 26
CC1CN(C(=O)c2cccc(S(=O)(=O)Nc3ccccc3Cl)c2)CC(C)O1 (stereo not drawn)	none
O=C(CCn1c(=S)[nH]c2cc3c(cc2c1=O)OCO3)NCCc1ccccc1Cl	TAAR1 ag 74 (no result: HCV core dimer, HCV NS3 hel inh) | TAAR1 ag conf 92 | Ga16 ag counter inactive | TAAR1 desens 78 | Ga16 nonsel ant inactive
CC(C)Nc1nc2ccccc2c(=O)[nH]1	none
c1ccc(N/N=C(\Cc2ncc[nH]2)c2ccccc2)cc1	none (no result: TAAR1 antag, TAAR1 ag) | Ga16 ag counter inactive | Ga16 nonsel ant inactive
COc1ccc(N2CCN(Cc3nc4scc(-c5cccs5)c4c(=O)[nH]3)CC2)cc1	none
